Results: ChEMBL document CHEMBL1124676, “Hypoxia-selective antitumor agents. 2. Electronic effects of 4-substituents on the mechanisms of cytotoxicity and metabolic stability of nitracrine derivatives” (J Med Chem, 1989)

Key:
[1] = Hypersensitivity factor (HF) of IC50 (AA8) / IC50 (EM-9) of compound for repair deffective mutants; assay type: functional
How it was run: (§1)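 Miniassay: AA8, UV-4, UV-5 or EM-9 cells were seeded at 2 × 10^4 cells/mL in 24-well dishes. After 24 h, five 2-fold serial concentrations were added in duplicate and held 4 h at 37 °C. Cells were washed, grown 30 h more, trypsinized and counted electronically. IC50 is 50% of mean control cell density. HF = IC50(AA8)/IC50(mutant), mean ± SE of 2–4 experiments.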

[2] = Hypersensitivity factor (HF) of IC50 (AA8) / IC50 (UV-4) of compound for repair deffective mutants; assay type: functional; how it was run: as §1
[3] = Hypersensitivity factor (HF) of IC50 (AA8) / IC50 (UV-5) of compound for repair deffective mutants; assay type: functional; how it was run: as §1
[4] = Half life of extracellular bioactivity assessed by bioassay of culture supernatant against aerobic UV-4 cells; assay type: ADME, cell-based, Cricetulus griseus, UV4; conditions: chinese hamster, aerobic UV-4 cell cultures (culture supernatant)
How it was run: (§2)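 Plateau-phase AA8 cells, 10^6 cells/mL, stirred suspension under 5% CO2 in air or N2. Supernatants sampled over time (spun 1300g × 1 min) and dilutions assayed against log-phase UV-4 (seeded 3 × 10^3 cells/mL, 24 h earlier), 4-day continuous exposure, methylene blue staining. Activity remaining = IC50 at time zero / apparent IC50; half-life and zero-time intercept from log-linear regression.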

[5] = Half life of extracellular bioactivity assessed by bioassay of culture supernatant against hypoxic UV-4 cells; assay type: ADME, cell-based, Cricetulus griseus, UV4; conditions: chinese hamster, hypoxic UV-4 cell cultures (culture supernatant); how it was run: as §2
[6] = Extrapolated fraction of biological activity remaining at time zero of hypoxic AA8 suspension cultures; assay type: ADME; conditions: hamster; how it was run: as §2
[7] = (§3) Extrapolated fraction of biological activity remaining at time zero of stirred aerobic AA8 suspension cultures; assay type: ADME; conditions: hamster; how it was run: as §2
[8] = Total compound concentration in AA8 suspension cultures at zero time; assay type: ADME; conditions: hamster
[9] = system: CHO-AA8; test: Inhibitory activity to reduce cell density by 50% of AA8 cells under aerobic conditions; assay type: functional, cell-based; conditions: Cricetulus griseus
How it was run: (§4)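 Microassay: 200 AA8 or 300 UV-4 viable cells/well plus 5000 irradiated (35 Gy) AA8 feeder cells. Serial 2-fold drug dilutions added after 24 h. Plates held 18 h at 37 °C in chambers flushed with 5% CO2 in air or in N2 (with 1% H2, Pd catalyst). Then washed, grown 72-78 h, stained with methylene blue, A620−A405. IC50 vs 50% of control; three independent experiments.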

[10] = system: UV4; test: Inhibitory ativity to reduce cell density by 50% of repair deffective mutant UV-4 cells in 96-well cultures under aerobic conditions; assay type: functional, cell-based; conditions: Cricetulus griseus; how it was run: as §4
[11] = system: UV4; test: Inhibitory concentration required to reduce cell density in UV-4 cells to 50% of controls (cells were exposed to compound for 4 days continuously); assay type: functional, cell-based; conditions: Cricetulus griseus, UV4, 96 h
How it was run: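 UV-4 cells seeded at 3 × 10^3 cells/mL about 24 h before drug, exposed continuously for 4 days, then methylene blue staining. IC50 = concentration reducing absorbance to 50% of controls; six determinations.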

[12] = Ratio for […], expressed as hypersensitivity factor under aerobic conditions; assay type: functional; how it was run: as §4
[13] = Ratio of growth inhibition of compound to reduce cell density by 50% of repair deffective mutant UV-4 cells in 96-well cultures under aerobic and hypoxic conditions (air/N2); assay type: functional; how it was run: as §4
[14] = Ratio of growth inhibition of compound to reduce cell density by 50% of AA8 cells under aerobic and hypoxic conditions (air/N2); assay type: functional, CHO-AA8; how it was run: as §4
[15] = Half life of extracellular bioactivity assessed by bioassay of culture supernatant against aerobic UV-4 cells; No statistically significant trend with time; assay type: ADME, cell-based, Cricetulus griseus; conditions: chinese hamster, uv4; how it was run: as §2
[16] = system: CHO-AA8; test: as §3; assay type: functional, Cricetulus griseus; how it was run: as §2
[17] = Ratio for hypoxic AA8/ hypoxic UV-4, expressed as hypersensitivity factor under hypoxic conditions; assay type: functional; how it was run: as §4

SMILES | Ratio [1] | Ratio [2] | Ratio [3] | half-life [4] | half-life [5] | A0 [6] | A0 [7] | CO [8] | IC50 [9] | IC50 [10] | IC50 [11] | Ratio [12] | Ratio [13] | Ratio [14] | T1/2 [15] | A0 [16] | Ratio [17]
O=[N+]([O-])c1cc[n+]([O-])c2ccccc12 [4-NITROQUINOLINE-1-OXIDE] | 0.8 | 17 | 16 | – | – | – | – | – | – | – | – | – | – | – | – | – | –
CN(C)CCCNc1c2ccccc2nc2c(F)ccc([N+](=O)[O-])c12 | – | – | – | 0.91 h | 0.77 h | 0.84 | 0.64 | 0.1 mM | 0.25 µM | 0.012 µM | 0.002 µM | 21 | 1.4 | 1.3 | – | – | –
CN(C)CCCNc1c2ccccc2nc2c(N(C)C)ccc([N+](=O)[O-])c12 | – | – | – | 4.8 h | 2.3 h | 0.68 | 0.78 | – | 18.9 µM | 6.2 µM | 0.41 µM | 2.1 | 2.3 | 3.3 | – | – | –
COc1cc(NS(C)(=O)=O)ccc1Nc1c2ccccc2nc2ccccc12 | 0.68 | 0.9 | 0.9 | – | – | – | – | – | – | – | – | – | – | – | – | – | –
CN(C)CCCNc1c2ccccc2nc2c(N(CCO)CCO)ccc([N+](=O)[O-])c12 | – | – | – | – | – | – | – | – | 62 µM | 19.4 µM | – | – | – | – | – | – | –
Cc1ccc([N+](=O)[O-])c2c(NCCCN(C)C)c3ccccc3nc12 | – | – | – | – | 0.99 h | 1.12 | 0.65 | 0.2 mM | 0.076 µM | 0.008 µM | 0.00165 µM | 9 | 4.6 | 5 | Not Active | – | –
CN(C)CCCNc1c2ccccc2nc2cccc([N+](=O)[O-])c12 [NITRACRINE] | 1.8 | 12.8 | 8 | 7.3 h | 0.84 h | 0.98 | 0.86 | 0.04 mM | 0.0263 µM | 0.002 µM | 0.00066 µM | 14.9 | 3.8 | – | – | – | –
COC(=O)c1ccc([N+](=O)[O-])c2c(NCCCN(C)C)c3ccccc3nc12 | – | – | – | – | 3.9 h | 0.45 | – | 0.01 mM | 2.9 µM | 1.95 µM | 0.59 µM | 1.5 | 1.2 | 1.2 | Not Active | 0.47 | 1.5
COc1ccc([N+](=O)[O-])c2c(NCCCN(C)C)c3ccccc3nc12 | – | – | – | 14 h | 5.2 h | 0.78 | 0.76 | 3 mM | 0.616 µM | 0.063 µM | 0.0145 µM | 7.8 | 4.2 | 5.3 | – | – | –
CN(C)CCCNc1c2ccccc2nc2ccccc12 | 0.78 | 1.03 | 0.87 | – | – | – | – | – | – | – | – | – | – | – | – | – | –
CN(C)CCCNc1c2ccccc2nc2c(Cl)ccc([N+](=O)[O-])c12 | – | – | – | 4.3 h | 0.68 h | 0.56 | 0.79 | 0.04 mM | 0.033 µM | 0.0033 µM | 0.00062 µM | 13 | 4.9 | 3.7 | – | – | –
O=C(O)CCCc1ccc(N(CCCl)CCCl)cc1 | 0.69 | 43 | 1.4 | – | – | – | – | – | – | – | – | – | – | – | – | – | –
CO[C@@]12[C@H](COC(N)=O)C3=C(C(=O)C(C)=C(N)C3=O)N1C[C@@H]1N[C@@H]12 | 0.78 | 86 | 2.35 | – | – | – | – | – | – | – | – | – | – | – | – | – | –
CC(=O)OCCN(CCOC(C)=O)c1ccc([N+](=O)[O-])c2c(NCCCN(C)C)c3ccccc3nc12 | – | – | – | 18 h | 8.4 h | 1.03 | 1.11 | – | 43 µM | 11.6 µM | 3.45 µM | 4.8 | 4.8 | 4.5 | – | – | –
CCOS(C)(=O)=O [METHANESULFONIC ACID ETHYL ESTER] | 6.3 | 1.3 | 1.2 | – | – | – | – | – | – | – | – | – | – | – | – | – | –
